According to publication PMC3291815 (Circulation Research, 2011):
Like-named read-outs stand apart in the source and are kept apart here. Blank lines part the entries; values can stand above or below the molecule they belong to. Positions of bridges follow the written chain, without caps; N, C: chain ends. No end group written: not given here.

T1: CD40L-Mac-1 I-domain interaction (Homo sapiens, UniProt P29965)
T1 sequence (P29965 108-261): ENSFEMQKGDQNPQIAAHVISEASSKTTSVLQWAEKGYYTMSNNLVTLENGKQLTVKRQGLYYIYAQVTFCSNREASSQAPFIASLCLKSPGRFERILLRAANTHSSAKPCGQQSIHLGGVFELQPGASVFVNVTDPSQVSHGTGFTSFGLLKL

B1: CD40L (recombinant, His- and c-myc-tag fusion protein, E108 to L261) (ligand)
chain: T1 sequence (P29965 108-261)

What was measured:
[1] = biological target: T1, CD40L-Mac-1 I-domain interaction; assay type: binding
Summary of the method: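 Recombinant CD40L (residues E108–L261, His- and c-myc-tagged) was incubated with immobilized Mac-1 I-domain alongside a range of cyclized peptide or scrambled peptide concentrations. Bound CD40L was detected with anti-c-myc-HRP and TMB substrate by colorimetric read-out. Anti-CD40L (100 μg/ml) and saline served as controls.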

[2] = tested on: Murine fibroblasts over-expressing CD40L; assay type: cell-based; details: flow cytometry; not to mock-transfected control cells
[3] = assay type: in vivo, C57BL/6J mice; details: after intraperitoneal injection, FITC-coupled peptide, plasma fluorescence
Summary of the method: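 C57BL/6J mice received a single intraperitoneal injection of FITC- or TAMRA-labelled cyclized peptide or its scrambled control, at 100 or 200 μg. Plasma samples were collected at set time points, and peptide level was followed by plasma fluorescence.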

[4] = biological target: T2, Mac-1 I-domain (recombinant, His-tag fusion protein, R115 to S340) (UniProt P11215 131-356); assay: SPR
[5] = biological target: T2, Mac-1 I-domain (recombinant, His-tag …); assay: SPR; remark: listed apart in the source
[6] = biological target: B1; assay: dynamic cell adhesion assay

T2 sequence (P11215 131-356): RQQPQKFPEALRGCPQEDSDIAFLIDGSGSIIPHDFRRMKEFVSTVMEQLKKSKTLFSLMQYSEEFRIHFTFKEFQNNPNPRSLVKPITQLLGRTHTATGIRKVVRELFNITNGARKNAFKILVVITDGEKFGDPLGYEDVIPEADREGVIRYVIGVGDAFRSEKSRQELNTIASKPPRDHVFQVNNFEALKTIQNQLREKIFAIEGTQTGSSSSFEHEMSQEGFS

- IC50 [1]: 200 to 900 nM
Molecule: EQLKKSKTL [M7]

- Binding to Murine fibroblasts over-expressing CD40L [2]: concentration-dependently bound
Molecule: FITC-labeled cM7: cM7 coupled to fluorescein isothiocyanate (CEQLKKSKTLC; disulfide 1-11; also: FITC coupled, site not given here)
- Time of highest plasma availability [3]: 30 min

Molecule: B1
- Kd [4]: 214 nM
- Kd [5]: 671 nM

- IC50 [6]: 206 nM
Molecule: CEQLKKSKTLC (disulfide 1-11) [cM7, cyclised version of peptide M7]
